Assay results reported in ChEMBL document CHEMBL3271987, “Novel pyrazolo, isoxazolo, and thiazolo steroidal systems and model analogs containing dimethyoxylaryl (or dihydroxylaryl) groups and derivatives. Synthesis, spectral properties, and biological activity” (1976).
Activity calls are given as the source filed them. The rule behind the calls is not given here.

What was measured:
Bacillus subtilis = assay: Antibacterial activity against Bacillus subtilis at 91 ug/ml measured up to 24 hrs by spectrophotometry; assay type: functional, organism-based
In short: (§1)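 Compound suspended in water with 0.1% Me2SO and added to tube cultures of the bacterium growing on glucose minimal medium, to a maximum final concentration of 91 μg/ml. Growth followed by periodic absorbance readings at 540 nm over 24 hr of incubation. Complete inhibition scored at concentration limits of 1 and 91 μg/ml.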

Pseudomonas fluorescens = assay: Antibacterial activity against Pseudomonas fluorescens at 91 ug/ml measured up to 24 hrs by spectrophotometry; assay type: functional, organism-based; in short: as §1
KB [1] = assay: Growth inhibition of human KB cells at 25 ug/ml after 7 days by microscopy; assay type: functional; details: 168 h, read-out: GI
KB [2] = assay: Growth inhibition of human KB cells at 50 ug/ml after 7 days by microscopy; assay type: functional; details: 168 h, read-out: GI
KB [3] = assay: Growth inhibition of human KB cells at 25 to 100 ug/ml after 7 days by microscopy; assay type: functional, cell-based
KB [4] = assay: Growth inhibition of human KB cells at 10 ug/ml after 7 days by microscopy; assay type: functional; details: 168 h, read-out: GI
KB [5] = assay: Growth inhibition of human KB cells at < 25 ug/ml after 7 days by microscopy; assay type: functional
KB [6] = assay: Growth inhibition of human KB cells at 12 ug/ml after 7 days by microscopy; assay type: functional, cell-based
L1210 = assay: Antitumor activity against mouse L1210 cells allografted in BDF1 mouse assessed as increase in life span at 0.2 mg, ip qd for 5 days relative to control; assay type: functional
In short: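 Female BDF1 mice, 35 days old, ten per group, given 1 × 10⁶ viable L1210 cells ip on day 0. Treatment on days 1–5 was 0.2 mg per injection ip, once daily (1 mg total), suspended in saline with 0.05% carboxymethylcellulose. Controls received carrier only. Readout was the ratio of mean survival time (days) of treated to control mice (T/C).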

KB [7] = assay: Growth inhibition of human KB cells at 25 ug/ml after 7 days by microscopy
KB [8] = assay: Growth inhibition of human KB cells at 150 ug/ml after 7 days by microscopy; assay type: functional, cell-based
Staphylococcus aureus = assay: Antibacterial activity against Staphylococcus aureus clinical isolate at 91 ug/ml measured up to 24 hrs by spectrophotometry; assay type: functional, organism-based
In short: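 A recent clinical isolate was grown in tube cultures of nutrient broth. Compound was suspended in water containing 0.1% Me2SO and added to a maximum final concentration of 91 μg/ml. Absorbance at 540 nm was read periodically during 24 hr of incubation.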

Row | SMILES | growth inhibition (GI) (Bacillus subtilis) | growth inhibition (GI) (Pseudomonas fluorescens) | other results
1 | COc1cc2ccc3c(c2cc1OC)CCc1cnn(-c2ccc(F)cc2)c1-3 | inactive | inactive | 
2 | Oc1cc2ccc3c(c2cc1O)CCc1cn[nH]c1-3 | inactive | inactive | 
3 | COc1cc2c(cc1OC)-c1c(cnn1-c1ccccc1)CC2 | Active | inactive | 
4 | Oc1ccc(-n2ncc3c2-c2cc(O)c(O)cc2CC3)cc1 | inactive | inactive | 
5 | COc1ccc2c(c1)CCc1cnn(-c3ccccc3)c1-2 | Active | inactive | 
6 | COc1cc2c(cc1OC)-c1c(cnn1S(=O)(=O)c1ccc(C)cc1)CC2 | inactive | inactive | 
7 | COc1cc2c(cc1OC)-c1[nH]ncc1CC2 | Active | inactive | inhibition of growth at 25 µg/mL (KB [1]): 50%; inhibition of growth at 50 µg/mL (KB [2]): 69%
8 | COc1cc2c(cc1OC)-c1oncc1CC2 | Active | inactive | growth inhibition (GI) (KB [3]): inactive
9 | COc1cc2c(cc1OC)C1=NN(c3ccccc3)C(=O)[C@H]1CC2 | inactive | inactive | 
10 | Oc1cc2ccc3c(c2cc1O)CCc1cnn(-c2ccc(F)cc2)c1-3 | Active | inactive | inhibition of growth at 10 µg/mL (KB [4]): 50%; growth inhibition (GI) (KB [5]): 50%
11 | COc1cc2c(cc1OC)C1=NNC(=O)[C@H]1CC2 | inactive | inactive | 
12 | COc1cc2c(cc1OC)-c1c(cnn1[C@H]1O[C@H](COC(C)=O)[C@@H](OC(C)=O)[C@H](OC(C)=O)[C@H]1OC(C)=O)CC2 | inactive | inactive | 
13 | Oc1cc2c(cc1O)-c1[nH]ncc1CC2 | Active | inactive | growth inhibition (GI) (KB [6]): Active; Ratio (L1210): 1.14; growth inhibition (GI) (KB [5]): 50%
14 | COc1ccc2c3c(ccc2c1)-c1c(cnn1[C@H]1O[C@H](COC(C)=O)[C@@H](OC(C)=O)[C@H](OC(C)=O)[C@H]1OC(C)=O)CC3 | Active | inactive | growth inhibition (GI) (KB [5]): 50%
15 | COc1cc2c(cc1OC)-c1nocc1CC2 | inactive | inactive | 
16 | COc1cc2c(cc1OC)C1=NNC(=O)[C@@]1(C)CC2 | Active | inactive | growth inhibition (GI) (KB [7]): 50%
17 | Oc1ccc2c(c1)CCc1cnn(-c3ccccc3)c1-2 | inactive | inactive | 
18 | COc1ccc2c(c1)CC[C@@H]1C(=O)NN=C21 | Active | inactive | growth inhibition (GI) (KB [7]): 50%
19 | COc1cc2ccc3c(c2cc1OC)CCc1cnoc1-3 | Active | inactive | 
20 | COc1ccc2c3c(ccc2c1)-c1c(cnn1[C@H]1O[C@H](CO)[C@@H](O)[C@H](O)[C@H]1O)CC3 | inactive | inactive | 
21 | COc1cc2c(cc1OC)-c1c(cnn1[C@H]1O[C@H](CO)[C@@H](O)[C@H](O)[C@H]1O)CC2 | inactive | inactive | 
22 | COc1cc2c(cc1OC)-c1nc(N)sc1CC2 | Active | inactive | growth inhibition (GI) (KB [8]): Active; growth inhibition (GI) (KB [7]): 50%
23 | C=CCNc1nc2c(s1)CCc1cc(OC)c(OC)cc1-2 | Active | inactive | inhibition of growth at 25 µg/mL (KB [1]): 50%; growth inhibition (GI) (KB [8]): Active
24 | COc1cc2c(cc1OC)-c1nc(Nc3ccccc3)sc1CC2 | Active | inactive | growth inhibition (GI) (KB [7]): 50%
25 | COc1cc2ccc3c(c2cc1OC)CCc1cn[nH]c1-3 | Active | inactive | growth inhibition (GI) (KB [3]): inactive
26 | COc1cc2c(cc1OC)-c1nc(C)sc1CC2 | inactive | inactive | 
27 | COc1ccc2c(c1)CCc1cnn([C@H]3O[C@H](COC(C)=O)[C@@H](OC(C)=O)[C@H](OC(C)=O)[C@H]3OC(C)=O)c1-2 | Active | Active | growth inhibition (GI) (Staphylococcus aureus): Active; growth inhibition (GI) (KB [7]): 50%
28 | Oc1cc2c(cc1O)-c1c(cnn1-c1ccccc1)CC2 | Active | inactive | growth inhibition (GI) (KB [5]): 50%
29 | COc1cc2c(cc1OC)C1=NN(c3ccc(F)cc3)C(=O)[C@H]1CC2 | inactive | inactive | 
30 | COc1ccc(-n2ncc3c2-c2cc(OC)c(OC)cc2CC3)cc1 | Active | inactive | growth inhibition (GI) (KB [3]): inactive
